Results: ChEMBL document CHEMBL4265907, “Design, synthesis and pharmacological evaluation of N4,N6-disubstituted pyrimidine-4,6-diamine derivatives as potent EGFR inhibitors in non-small cell lung cancer” (Eur J Med Chem, 2018)
The source made the active and inactive calls. The calls are words filed in the database; no cut-off is given here.

Key:
[1] = Half life in Sprague-Dawley rat at 30 mg/kg, po by UPLC-MS/MS analysis; type: ADME, organism-based; details: in vivo
How it was run: (§1)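 Four female and four male Sprague-Dawley rats, 200-220 g, fasted 12 h, then given a single oral dose of 30 mg/kg as a 0.5% CMC-Na suspension. Blood sampled at 0.083, 0.25, 0.5, 1, 2, 4, 8 and 24 h, plasma separated by centrifugation at 4000 r/min for 10 min, and analysed by UPLC–MS/MS. Parameters reported as mean ± SD, n=6.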

HCC827 [2] = assay: Induction of apoptosis in human HCC827 cells assessed as late apoptotic cells at 250 nM after 48 hrs by Annexin V-FITC/PI staining based flow cytometry (reference value: 1.15%); type: functional
NCI-H3255 [3] = assay: Induction of apoptosis in human H3255 cells assessed as late apoptotic cells at 500 nM after 48 hrs by Annexin V-FITC/PI staining based flow cytometry (reference value: 1.77%); type: functional
A-431 [4] = assay: Induction of apoptosis in human A431 cells assessed as late apoptotic cells at 250 nM after 48 hrs by Annexin V-FITC/PI staining based flow cytometry (reference value: 2.11%); type: functional
A-431 [5] = assay: Induction of apoptosis in human A431 cells assessed as necrotic cells at 1000 nM after 48 hrs by Annexin V-FITC/PI staining based flow cytometry (reference value: 4.16%); type: functional
NCI-H1975 [6] = assay: Induction of apoptosis in human NCI-H1975 cells assessed as late apoptotic cells at 250 nM after 48 hrs by Annexin V-FITC/PI staining based flow cytometry (reference value: 1.91%); type: functional
NCI-H1975 [7] = assay: Induction of apoptosis in human NCI-H1975 cells assessed as viable cells at 250 nM after 48 hrs by Annexin V-FITC/PI staining based flow cytometry (reference value: 93.7%); type: functional; details: NCI-H1975, 48 h, read-out: Activity
HCC827 [8] = assay: Induction of apoptosis in human HCC827 cells assessed as viable cells at 1000 nM after 48 hrs by Annexin V-FITC/PI staining based flow cytometry (reference value: 94.6%); type: functional; details: HCC827, 48 h, read-out: Activity
[9] = biological target: T1, Epidermal growth factor receptor (Homo sapiens, UniProt P00533); assay: Inhibition of EGFR in human A431 cells assessed as decrease in EGF-induced ERK1/2 phosphorylation by Western blot method; type: cell-based
How it was run: (§2)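 Cell lysates prepared in protein lysis buffer and cleared at 12,000 g for 10 min at 4 °C. 50 μg protein per lane was run on a gel, transferred to PVDF and immunoblotted, with GAPDH as the loading control.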

HCC827 [10] = assay: Induction of apoptosis in human HCC827 cells assessed as early apoptotic cells at 1000 nM after 48 hrs by Annexin V-FITC/PI staining based flow cytometry (reference value: 2.83%); type: functional
Mus musculus = assay: In vivo inhibition of AKT phosphorylation in tumor of BALB/C nude mouse xenografted with human PC9 cells at 15 to 30 mg/kg, ip qd administered for 19 days by immunoblot method; type: functional, organism-based
HCC827 [11] = assay: Induction of apoptosis in human HCC827 cells assessed as late apoptotic cells at 500 nM after 48 hrs by Annexin V-FITC/PI staining based flow cytometry (reference value: 1.15%); type: functional
NCI-H3255 [12] = assay: Induction of apoptosis in human H3255 cells assessed as necrotic cells at 500 nM after 48 hrs by Annexin V-FITC/PI staining based flow cytometry (reference value: 7.06%); type: functional
NCI-H3255 [13] = assay: Induction of apoptosis in human H3255 cells assessed as early apoptotic cells at 500 nM after 48 hrs by Annexin V-FITC/PI staining based flow cytometry (reference value: 3.22%); type: functional
A-431 [14] = assay: Induction of apoptosis in human A431 cells assessed as late apoptotic cells at 500 nM after 48 hrs by Annexin V-FITC/PI staining based flow cytometry (reference value: 2.11%); type: functional
[15] = biological target: T1, Epidermal growth factor receptor; assay: Inhibition of EGF-induced EGFR autophosphorylation at Y1068 residues in human HCC827 cells by Western blot method; type: cell-based; how it was run: as §2
NCI-H3255 [16] = assay: Induction of apoptosis in human H3255 cells assessed as early apoptotic cells at 250 nM after 48 hrs by Annexin V-FITC/PI staining based flow cytometry (reference value: 3.22%); type: functional
A-431 [17] = assay: Induction of apoptosis in human A431 cells assessed as early apoptotic cells at 1000 nM after 48 hrs by Annexin V-FITC/PI staining based flow cytometry (reference value: 3.40%); type: functional
[18] = AUC (0 to t) in Sprague-Dawley rat at 30 mg/kg, po by UPLC-MS/MS analysis; type: ADME, organism-based; details: in vivo; how it was run: as §1
[19] = biological target: T1, Epidermal growth factor receptor; assay: Inhibition of EGFR in human H3255 cells assessed as decrease in EGF-induced AKT phosphorylation by Western blot method; type: cell-based; how it was run: as §2
A-431 [20] = assay: Induction of apoptosis in human A431 cells assessed as necrotic cells at 500 nM after 48 hrs by Annexin V-FITC/PI staining based flow cytometry (reference value: 4.16%); type: functional
[21] = biological target: T1, Epidermal growth factor receptor; assay: Inhibition of EGFR in human HCC827 cells assessed as decrease in EGF-induced ERK1/2 phosphorylation by Western blot method; type: cell-based; how it was run: as §2
[22] = biological target: T1, Epidermal growth factor receptor; assay: Inhibition of EGFR in human HCC827 cells assessed as decrease in EGF-induced AKT phosphorylation by Western blot method; type: cell-based; how it was run: as §2
NCI-H3255 [23] = assay: Induction of apoptosis in human H3255 cells assessed as viable cells at 250 nM after 48 hrs by Annexin V-FITC/PI staining based flow cytometry (reference value: 87.9%); type: functional; details: NCI-H3255, 48 h, read-out: Activity
Rattus norvegicus = assay: Volume of distribution in Sprague-Dawley rat at 30 mg/kg, po by UPLC-MS/MS analysis; type: ADME, organism-based; details: in vivo
How it was run: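 Sprague-Dawley rats (four female, four male; 200-220 g) were fasted 12 h and given a single oral 30 mg/kg dose as a 0.5% CMC-Na suspension. Blood was drawn at 0.083, 0.25, 0.5, 1, 2, 4, 8 and 24 h and centrifuged at 4000 r/min for 10 min. Samples were quantified by UPLC–MS/MS; parameters are reported for n=6.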

NCI-H3255 [24] = assay: Induction of apoptosis in human H3255 cells assessed as necrotic cells at 250 nM after 48 hrs by Annexin V-FITC/PI staining based flow cytometry (reference value: 7.06%); type: functional
A-431 [25] = assay: Induction of apoptosis in human A431 cells assessed as necrotic cells at 250 nM after 48 hrs by Annexin V-FITC/PI staining based flow cytometry (reference value: 4.16%); type: functional
HCC827 [26] = assay: Induction of apoptosis in human HCC827 cells assessed as necrotic cells at 250 nM after 48 hrs by Annexin V-FITC/PI staining based flow cytometry (reference value: 1.41%); type: functional
A-431 [27] = assay: Induction of apoptosis in human A431 cells assessed as early apoptotic cells at 250 nM after 48 hrs by Annexin V-FITC/PI staining based flow cytometry (reference value: 3.40%); type: functional
NCI-H1975 [28] = assay: Induction of apoptosis in human NCI-H1975 cells assessed as late apoptotic cells at 1000 nM after 48 hrs by Annexin V-FITC/PI staining based flow cytometry (reference value: 1.91%); type: functional

T1 sequence (P00533 whole entry): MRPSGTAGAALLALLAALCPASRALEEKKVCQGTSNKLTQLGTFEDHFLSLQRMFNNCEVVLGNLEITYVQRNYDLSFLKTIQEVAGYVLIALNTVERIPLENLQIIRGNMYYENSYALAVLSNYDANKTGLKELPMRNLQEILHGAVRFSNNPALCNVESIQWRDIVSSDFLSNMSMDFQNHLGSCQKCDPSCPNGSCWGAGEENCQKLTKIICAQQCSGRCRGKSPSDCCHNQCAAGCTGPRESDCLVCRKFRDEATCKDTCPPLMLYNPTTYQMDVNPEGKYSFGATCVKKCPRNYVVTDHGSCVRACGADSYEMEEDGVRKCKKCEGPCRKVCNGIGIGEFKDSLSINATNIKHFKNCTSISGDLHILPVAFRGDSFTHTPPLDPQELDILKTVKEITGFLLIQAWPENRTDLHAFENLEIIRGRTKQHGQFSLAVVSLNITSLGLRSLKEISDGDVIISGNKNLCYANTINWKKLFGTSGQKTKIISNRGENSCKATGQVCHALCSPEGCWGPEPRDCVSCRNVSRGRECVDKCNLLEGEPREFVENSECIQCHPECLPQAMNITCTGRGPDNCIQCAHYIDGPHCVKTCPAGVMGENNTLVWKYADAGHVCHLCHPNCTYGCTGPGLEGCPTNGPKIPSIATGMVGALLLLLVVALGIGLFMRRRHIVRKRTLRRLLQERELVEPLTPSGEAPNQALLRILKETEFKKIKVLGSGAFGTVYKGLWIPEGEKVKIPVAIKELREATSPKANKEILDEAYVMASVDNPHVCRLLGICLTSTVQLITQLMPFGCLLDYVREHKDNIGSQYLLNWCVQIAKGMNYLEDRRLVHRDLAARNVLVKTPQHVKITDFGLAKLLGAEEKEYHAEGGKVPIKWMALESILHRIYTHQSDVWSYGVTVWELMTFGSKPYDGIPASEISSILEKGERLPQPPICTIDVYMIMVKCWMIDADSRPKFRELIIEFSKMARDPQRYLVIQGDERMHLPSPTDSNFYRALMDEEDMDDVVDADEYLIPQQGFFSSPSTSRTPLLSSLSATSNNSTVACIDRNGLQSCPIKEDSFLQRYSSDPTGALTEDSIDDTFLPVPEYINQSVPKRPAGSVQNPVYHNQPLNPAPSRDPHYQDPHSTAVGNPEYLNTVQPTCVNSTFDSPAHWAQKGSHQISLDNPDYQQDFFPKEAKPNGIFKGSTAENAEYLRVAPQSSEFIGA

Structure (SMILES): COc1cccc(Nc2cc(Nc3cc(OC)ccc3OC)ncn2)c1
- half-life [1]: 4.17 h
- Activity (HCC827 [2]): 10.2%
- Activity (NCI-H3255 [3]): 5.35%
- Activity (A-431 [4]): 6.5%
- Activity (A-431 [5]): 3.61%
- Activity (NCI-H1975 [6]): 13.5%
- viability at 0.25 µM (NCI-H1975 [7]): 56.1%
- viability at 1 µM (HCC827 [8]): 53.4%
- inhibition [9]: Dose-dependent effect
- Activity (HCC827 [10]): 19.6%
- inhibition (Mus musculus): Active
- Activity (HCC827 [11]): 7.72%
- Activity (NCI-H3255 [12]): 4.88%
- Activity (NCI-H3255 [13]): 11.5%
- Activity (A-431 [14]): 8.57%
- inhibition [15]: Dose-dependent effect
- Activity (NCI-H3255 [16]): 13.3%
- Activity (A-431 [17]): 18.1%
- AUC(0-t) [18]: 5700 ng·h/mL
- inhibition [19]: Dose-dependent effect
- Activity (A-431 [20]): 5.66%
- inhibition [21]: Dose-dependent effect
- inhibition [22]: Dose-dependent effect
- viability at 0.25 µM (NCI-H3255 [23]): 79.2%
- Vd (Rattus norvegicus): 0.03 L/kg
- Activity (NCI-H3255 [24]): 4.27%
- Activity (A-431 [25]): 3.41%
- Activity (HCC827 [26]): 12.4%
- Activity (A-431 [27]): 10.8%
- Activity (NCI-H1975 [28]): 18.2%
